From PubChem BioAssay
Rows were chosen to be rich in hits. Some 1.6% of all compounds tested hit in one or more screens of this group.
LMPTP block: LMPTP phosphatase inhibitors, primary screen, biochemical, fluorescence intensity, uHTS; recombinant LMPTP-A, OMFP fluorogenic substrate; AID 651560, 2012; inhibition, % at 20 µM; Low molecular weight phosphotyrosine protein phosphatase (Homo sapiens), P24666; actives 0.22% (n = 360,000);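 active = compounds that cut the enzyme signal by at least half of the control window in the single-dose screen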
Target sequence (P24666 whole entry, looked up): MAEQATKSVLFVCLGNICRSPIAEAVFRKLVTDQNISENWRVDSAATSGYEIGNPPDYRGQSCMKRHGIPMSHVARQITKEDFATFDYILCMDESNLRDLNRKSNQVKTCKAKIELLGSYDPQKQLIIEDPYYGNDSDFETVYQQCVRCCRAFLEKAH
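Assay system: LMPTP-A phosphatase enzyme | Input: 0.625 nM enzyme | Also added: Fluorogenic phosphatase substrate OMFP at 400 µM final | Compound dosing: One test concentration per compound, 20 µM, with 3% DMSO overall | Schedule: 50 min enzyme reaction at room temperature, protected from light | Signal: Fluorescence intensity | Benchmarks: no-enzyme and uninhibited controls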
DNMT1 block: human DNMT1 methyltransferase inhibitors, primary screen, biochemical, molecular beacon, fluorescence, HinP1I cleavage, uHTS. DNA (cytosine-5)-methyltransferase 1 (Homo sapiens), P26358. inhibition (reported as % activation of signal), % at 10 µM. actives 0.83% (n = 360,000). AID 588458, 2011; in the data active = inhibition above about 50%
Scp1 inh: Scp-1 phosphatase inhibitors, primary screen, biochemical, colorimetric, uHTS; inhibition, % at 20 µM; Carboxy-terminal domain RNA polymerase II polypeptide A small phosphatase 1 (Homo …; actives 0.88% (n = 340,000); AID 493091, 2011; Recombinant Scp1, phosphopeptide, malachite green phosphate absorbance;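 active = inhibition above about 50% at 20 µM, limit read from the data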
Target sequence (Q9GZU7 76-261 limits assumed): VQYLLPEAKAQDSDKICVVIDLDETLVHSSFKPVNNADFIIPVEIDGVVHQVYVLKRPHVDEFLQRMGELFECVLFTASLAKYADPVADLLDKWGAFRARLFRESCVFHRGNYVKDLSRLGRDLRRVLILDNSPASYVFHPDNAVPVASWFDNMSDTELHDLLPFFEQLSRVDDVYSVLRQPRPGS
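Test system: SCP-1 catalytic domain; Buffer or medium: Acidic Tris acetate buffer with magnesium and detergent; Also added: Phosphorylated 17-residue peptide substrate; Compound: single 20 µM dose, 1% DMSO; Schedule: enzyme reaction 45 min at room temperature, colour 5 min, stabilisation 30 min; Signal: Phosphate-binding colour reagent, absorbance read at 630 nm.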
SUMO1-SIM PPI: modulators of SUMO1 protein-protein interactions, primary screen, biochemical, uHTS. Small ubiquitin-related modifier 1 (Homo sapiens), P63165. SUMO1 binding to a labelled peptide, TR-FRET, 1 h. inhibition, % at 20 µM. actives 0.33% (n = 360,000); in the data active = inhibition above about 37%
Target sequence (P63165 whole entry, looked up): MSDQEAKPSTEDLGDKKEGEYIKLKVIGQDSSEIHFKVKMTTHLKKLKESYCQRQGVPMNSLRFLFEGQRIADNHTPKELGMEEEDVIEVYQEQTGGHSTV
STEP block: STEP phosphatase inhibitors, primary screen, biochemical, fluorescence intensity, uHTS. inhibition, % at 20 µM. recombinant STEP, OMFP fluorogenic substrate. AID 588621, 2011. actives 0.25% (n = 360,000);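 active = inhibition at 20 µM, scaled per plate between control wells, above about 37%, limit read from the data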
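Material: STEP (striatal-enriched tyrosine phosphatase) enzyme, cell-free; Compound dosing: 20 µM single dose in 1% DMSO; Technique: fluorescence read at 480 nm ex / 540 nm em; Times: reaction 20 min, ambient temperature; Medium: 50 mM Bis-Tris pH 6.0 with 2.5 mM DTT and 0.005% Tween 20; Also added: OMFP at 25 µM.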
CFTR F508del cor: F508del CFTR correction, initial screen, CFBE line, single point | activity (quench increase), % at 7.58 µM | CFBE cells, YFP halide quenching; stimulated with forskolin plus potentiator P3; % fluorescence drop versus neutral controls | actives 0.36% (n = 350,000);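 active = mean added fluorescence quench of at least 8% versus neutral control, with both replicates also reaching 8%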;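 also: cells transiently co-express mutant CFTR-F508del with the halide-sensitive YFP; corrector assay measuring rescue of mutant channel to the surface after 24 h compound exposure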
Scp-1 conf: Scp-1 phosphatase inhibitors, retest, confirmation, biochemical, colorimetric, single concentration; shares compounds with Scp1 inh; recombinant SCP-1 catalytic domain, phosphate release, malachite green absorbance; inhibition, % at 20 µM; actives 61% (n = 2,500); AID 540281, 2011
MG interference: colorimetric readout interference by compounds, confirmation, artefact control for Scp-1 inhibitor project, biochemical, single concentration; shares compounds with Scp1 inh; Colorimetric interference counterscreen, malachite green absorbance 630 nm; apparent inhibition (interference), % at 20 µM; 2,500 tested, under 10 active; AID 540313, 2011;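 also: compounds added after enzyme reaction finished so only phosphate colour detection is probed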
Scp-1 Tm shift: Scp-1 binding by thermal shift, confirmation, orthogonal assay for Scp-1 inhibitor project, biophysical, differential scanning fluorimetry. actives 25% (n = 1,500). thermal shift relative to vanadate control, % at 40 µM. Recombinant SCP1, Sypro Orange thermal shift Tm. AID 540329, 2011. shares compounds with Scp1 inh;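 active = substances whose mean melting-temperature shift, as a percentage of the reference inhibitor's shift, reaches about 5.3%, limit read from the data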
Each line names hits and unclear results; the compound was inactive in the other large screens (follow-up assays come after a bar, where shown).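 The calls were made as follows, unless noted: active = inhibition of at least 30% at 20 µM; inactive = the rest.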

C[n+]1c(/C=C/c2ccc(O)cc2)ccc2ccccc21	Scp1 inh 51.0 | Scp-1 conf inactive | MG interference inactive
O=C1OC(c2ccc3c(c2)OCO3)=N/C1=C\c1ccc(C(=O)O)cc1	Scp1 inh 88 | Scp-1 conf 69 | MG interference inactive | Scp-1 Tm shift 6.3
Cc1cccc(NC(=O)CN2C(=O)S/C(=C\c3ccc(-c4cccc(C(=O)O)c4C)o3)C2=O)c1	Scp1 inh 77.5 (no result: LMPTP block, DNMT1 block, SUMO1-SIM PPI, STEP block, CFTR F508del cor) | Scp-1 conf 80.8 | MG interference inactive | Scp-1 Tm shift 8.1
CCNC(=O)[C@@H]1[C@@H](CO)[C@@H]2Cn3c(ccc(-c4ccc(OC)cc4)c3=O)[C@H]1N2S(C)(=O)=O	none (no result: LMPTP block, DNMT1 block, Scp1 inh, SUMO1-SIM PPI, STEP block)
COc1nc(=O)n(C2CCCO2)cc1C (stereo not drawn)	Scp1 inh 84.7 | Scp-1 conf inactive | MG interference inactive
CCCCN(C(=O)c1cc2c(s1)CCC2)c1c(N)n(CCC)c(=O)[nH]c1=O	Scp1 inh 60.4 | Scp-1 conf 50.0 | MG interference inactive | Scp-1 Tm shift inactive
CCCNC(=O)[C@H]1[C@H](CO)[C@H]2Cn3c(ccc(-c4cccc(OC)c4)c3=O)[C@@H]1N2CC	none (no result: LMPTP block, DNMT1 block, Scp1 inh, SUMO1-SIM PPI, STEP block)
CCOC(=O)c1cnc2nc(NCc3ccc(OCc4ccccc4)cc3)[nH]n2c1=O	Scp1 inh 70.5 (no result: CFTR F508del cor) | Scp-1 conf 91.2 | MG interference inactive | Scp-1 Tm shift inactive
CC(=O)N1CCN(c2ccc(NC(=O)c3cc4ccccc4o3)cc2)CC1	none
O=C(NN=C1c2ccccc2-c2ccccc21)c1ccccn1	Scp1 inh 72.8 | Scp-1 conf inactive | MG interference inactive
N#CC1=C(N)n2c(s/c(=C\c3ccco3)c2=O)=C(C#N)C1c1ccco1 (stereo not drawn)	DNMT1 block 95, Scp1 inh 63 (no result: CFTR F508del cor) | Scp-1 conf 71 | MG interference inactive | Scp-1 Tm shift 18
COc1ccc(-c2nn(-c3ccccc3)cc2C2CC(c3cccs3)=NN2C(=O)CCC(=O)O)cc1 (stereo not drawn)	none
CCCNC(=O)N1[C@@H]2CN(C(=O)CC)c3ccccc3[C@@H]2[C@@H]1CO	none (no result: LMPTP block, DNMT1 block, Scp1 inh, SUMO1-SIM PPI, STEP block)
Cc1ccc2nc(/C(C#N)=C/c3ccc(-c4ccccc4C(=O)O)o3)[nH]c2c1	Scp1 inh 53.8 | Scp-1 conf 47.0 | MG interference inactive | Scp-1 Tm shift 7.3
COc1ccc(C=C2SC(=S)NC2=O)cc1	none
COc1ccc(S(=O)(=O)N(C)C[C@@H]2Oc3ccc(NS(=O)(=O)c4cccs4)cc3CC(=O)N([C@H](C)CO)C[C@H]2C)cc1	none (no result: LMPTP block, DNMT1 block, Scp1 inh, SUMO1-SIM PPI, STEP block)
C=CC[C@H](O)c1ccc(O)c(F)c1	none (no result: LMPTP block, DNMT1 block, Scp1 inh, SUMO1-SIM PPI, STEP block)
CC(=O)NC(CC(=O)OCC(=O)c1ccc(NC(=O)CC(C)C)cc1)c1ccccc1 (stereo not drawn)	Scp1 inh 52.5 | Scp-1 conf 60.1 | MG interference inactive | Scp-1 Tm shift inactive
Cc1c(C(=O)O)oc2ccc(S(=O)(=O)NCCC3=CCCCC3)cc12	Scp1 inh 52.4 (no result: CFTR F508del cor) | Scp-1 conf inactive | MG interference inactive
Cc1ccc(-c2nc3c(c(=O)c4ccccc4n3C)c(=O)n2-c2ccc(F)cc2)cc1	none
